# Assay outcomes as filed in PubChem BioAssay.
# In the library only some 5.9% were active in any assay of this set; here they are far more common.
# GASC1 inh = inhibitors of GASC-1 (KDM4C) histone demethylase, primary screen, biochemical, single concentration HTS. Lysine-specific demethylase 4C (Homo sapiens), Q9H3R0. GST-KDM4C 2-372, H3K9me3 peptide, LANCE TR-FRET. inhibition, % at 12.5 µM. actives 0.15% (n = 96,000);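 active = mean replicate inhibition above about 25%, with at least 55% of replicates also reaching it, limit read from the data, passing the limit was not always enough; inconclusive = only one of those two conditions met; inactive = neither condition met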
#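 System – N-terminal GST-fused human GASC-1 (KDM4C) fragment, residues 2-372 · Input – enzyme final amount 10 nM · Technique – LANCE TR-FRET, Eu antibody, ULight-streptavidin, EDTA, ex 340 nm, em 618/671 nm · Medium – HEPES buffer, pH 7.5, plus ascorbate · Incubation – enzyme reaction 30 min, then detection 60 min, both room temperature · Reagent – H3K9me3 peptide with Fe(II)/2OG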
# IDH1 mut inh = inhibitors of IDH1 R132H reductase, primary screen, biochemical, plate reader, single point; AID 624101, 2012; actives 0.18% (n = 70,000); diaphorase/resazurin fluorescence, 60 min; inhibition, % at 10 µM; in the data active = inhibition above about 34%; inconclusive = no clear call, values can overlap the other calls; inactive = below about 11%
# Target sequence (O75874 whole entry R132H): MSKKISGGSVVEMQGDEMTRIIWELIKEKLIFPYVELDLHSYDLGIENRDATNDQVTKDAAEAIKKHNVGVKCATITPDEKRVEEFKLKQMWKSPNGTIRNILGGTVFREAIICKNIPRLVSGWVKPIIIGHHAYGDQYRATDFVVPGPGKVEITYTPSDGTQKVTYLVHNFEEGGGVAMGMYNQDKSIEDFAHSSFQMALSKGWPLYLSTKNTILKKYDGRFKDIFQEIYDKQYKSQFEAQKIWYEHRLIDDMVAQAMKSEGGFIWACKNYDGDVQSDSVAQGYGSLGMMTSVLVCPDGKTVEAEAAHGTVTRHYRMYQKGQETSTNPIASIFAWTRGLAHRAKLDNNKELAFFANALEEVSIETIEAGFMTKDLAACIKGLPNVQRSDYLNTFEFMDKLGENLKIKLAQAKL
# Pf Dd2 growth = P. falciparum Dd2 growth inhibitors, primary screen, SYBR Green fluorescence, single dose replicates. activity change, % at 10 µM. actives 2.3% (n = 94,000). 72 h; stronger effect = lower value; in the data active = activity change below about -80%; inconclusive = no clear call, values can overlap the other calls
# Tcruzi prolif = T. cruzi intracellular proliferation inhibitors, primary screen, cell-based, beta-gal Tulahuen parasites, NIH3T3 host, luminescence; T. cruzi beta-gal in NIH3T3, GalScreen luminescence, 90 h; inhibition, % at 8.34 µM; actives 5.9% (n = 77,000); AID 624255, 2012;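 active = mean inhibition above about 93%, with at least 55% of replicates each passing it, limit read from the data, passing the limit was not always enough; inconclusive = only one of those two conditions holds; inactive = neither condition holds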
# Hits are given with their value; – = inactive; ? = inconclusive; · = not tested or not shown; ! = not active in a repeat.
SMILES,GASC1 inh,IDH1 mut inh,Pf Dd2 growth,Tcruzi prolif
C[C@H]1CN([C@@H](C)CO)C(=O)Cc2cc(NC(=O)Nc3ccc(F)cc3)ccc2O[C@H]1CN(C)Cc1ccc(C(=O)Nc2ccccc2N)cc1,–,–,-82.8,·
CCC(=O)N1CCC2(CC1)CN(Cc1cc(F)ccc1F)[C@H](CO)c1[nH]c3cc(OC)ccc3c12,–,·,-87,·
COc1ccc2c3c(n(C)c2c1)[C@@H](CO)N(Cc1ccccc1F)CC31CCN(CC2CC2)CC1,–,·,-88,·
COc1ccc2c3c(n(C)c2c1)[C@@H](CO)NCC31CN(C(=O)c2cccc(F)c2)C1,–,·,-82,·
COc1cc(O[C@@H]2O[C@H](CO)[C@@H](O)[C@H](O)[C@H]2O)cc2occ(-c3ccc(O)cc3)c(=O)c12,·,–,·,·
CCc1c(C)nc(SCC(=O)Nc2ccc(OC)cc2)[nH]c1=O,·,–,·,·
CC(C)C#Cc1ccc2c(c1)O[C@@H](CN(C)Cc1ccncc1)[C@H](C)CN([C@@H](C)CO)S2(=O)=O,–,–,–,121
C[C@@H]1CN([C@@H](C)CO)C(=O)Cc2cc(NC(=O)Nc3ccc(F)cc3)ccc2O[C@H]1CN(C)Cc1ccccc1,–,–,-85.4,–
C[C@@H]1CCCCO[C@H](CN(C)C(=O)c2ccccc2)[C@@H](C)CN([C@@H](C)CO)C(=O)c2cc(NC(=O)Nc3ccc4c(c3)OCO4)ccc2O1,–,–,-81,–
O=C(NCc1ccco1)c1cc(-c2cccc(Cl)c2)nc2ccccc12,·,–,·,·
CC1=CC(C)(C)N2C(=O)C(=O)c3cc(OC(=O)CN4C(=O)c5cccc6cccc(c56)C4=O)cc1c32,·,–,·,·
COc1cccc(-c2ccc3c(c2)O[C@@H](CN(C)Cc2cccnc2)[C@@H](C)CN([C@H](C)CO)S3(=O)=O)c1,–,–,–,–
CCC(=O)NC[C@H]1[C@H](c2ccc(C3=CCCC3)cc2)[C@@H](CO)N1C(=O)C1CC1,–,·,–,–
COc1ccc(S(=O)(=O)Nc2ccc3c(c2)C(=O)N([C@H](C)CO)C[C@@H](C)[C@@H](CN(C)S(=O)(=O)c2ccc(Cl)cc2)OCCCC[C@@H](C)O3)cc1,–,·,-89,–
COc1ccccc1-c1ccc2c(c1)O[C@@H](CN(C)C(=O)c1ccncc1)[C@H](C)CN([C@@H](C)CO)S2(=O)=O,32.0,36.1,–,–
COc1ccc2c3c(n(C)c2c1)[C@H](CO)N(C(=O)Nc1ccc(F)cc1)CC31CCN(S(=O)(=O)c2cccs2)CC1,–,·,-86,·
Cc1cc(C)c(NC(=O)CSc2nnc(-c3cccnc3)s2)c([N+](=O)[O-])c1,·,–,·,·
Cc1ccc(S(=O)(=O)N(C)C[C@@H]2OCCCC[C@H](C)Oc3ccc(NC(=O)Nc4ccc(F)cc4)cc3C(=O)N([C@H](C)CO)C[C@H]2C)cc1,·,–,-82,·
O=c1c(-c2ccccc2)[n+]([O-])c2ccccc2n1OCc1ccccc1,·,–,·,·
COc1ccc(C#Cc2cnc3c(c2)C(=O)N([C@H](C)CO)C[C@H](C)[C@H](CN(C)S(=O)(=O)c2cccs2)O3)cc1OC,–,–,-84!,–
COc1ccc(S(=O)(=O)N(C)C[C@@H]2OCCCC[C@H](C)Oc3ccc(NC(=O)Cc4ccccc4)cc3C(=O)N([C@@H](C)CO)C[C@@H]2C)cc1,–,–,-83,–
COc1ccc(C#Cc2cnc3c(c2)C(=O)N([C@@H](C)CO)C[C@@H](C)[C@@H](CN(C)C)O3)cc1,–,–,–,–
COc1cccc(N(CC(=O)Nc2ccc(C(F)(F)F)cc2)S(C)(=O)=O)c1,·,–,·,·
COc1ccc(S(=O)(=O)N(C)C[C@@H]2OCCCC[C@H](C)Oc3ccc(NS(=O)(=O)c4ccc(C)cc4)cc3C(=O)N([C@H](C)CO)C[C@@H]2C)cc1,–,·,–,113
CCCC#Cc1ccc2c(c1)O[C@@H](CN(C)C(=O)c1ccccc1F)[C@@H](C)CN([C@H](C)CO)S2(=O)=O,–,–,–,–
SMILES,GASC1 inh,IDH1 mut inh,Pf Dd2 growth,Tcruzi prolif
CCOC(=O)CSc1n[nH]c(-c2ccc(Cl)cc2)n1,·,–,·,·
N#Cc1ccc(-c2ccc(C3[C@@H]4CN(C(=O)C5CCCCC5)C[C@H]3N4)cc2)cc1 (stereo not given in full),–,·,-88!,·
CCCN(C)C[C@H]1Oc2ncc(C#Cc3ccc(OC)cc3)cc2C(=O)N([C@H](C)CO)C[C@H]1C,–,–,-84,·
COc1ccccc1S(=O)(=O)N(C)C[C@@H]1OCc2ccccc2-c2c(n(C)c3ccccc23)C(=O)N([C@H](C)CO)C[C@@H]1C,–,·,-93.9,–
COc1ccc(C#Cc2ccc([C@@H]3[C@H](CO)N4CCCCN(C(=O)Nc5cccc(F)c5)C[C@@H]34)cc2)cc1,–,·,-84.0,–
COc1cccc(NC(=O)N(C)C[C@@H]2Oc3cc(-c4ccccc4F)ccc3S(=O)(=O)N([C@@H](C)CO)C[C@@H]2C)c1,·,·,–,–
O=C(Nc1ccccc1)N1CCCCN2[C@H](CO)[C@@H](c3ccc(C#Cc4ccccc4)cc3)[C@H]2C1,–,·,–,–
COC(=O)c1ccccc1NC(=O)CSc1nc(-c2cccs2)cc(C(F)(F)F)c1C#N,·,–,·,·
O=C1c2cccc3cccc(c23)C(=O)N1OS(=O)(=O)c1cccc2cccnc12,·,–,·,·
CCC(=O)N1CC2(CCN(C(=O)Nc3ccccc3F)CC2)c2c([nH]c3cc(OC)ccc23)[C@@H]1CO,–,·,-85,·
O=c1cc(Nc2ccccc2)cc[nH]1,·,–,·,·
C[C@H]1CCCCO[C@@H](CN(C)C(=O)C2CCCCC2)[C@@H](C)CN([C@@H](C)CO)C(=O)c2cc(NC(=O)Nc3ccccc3)ccc2O1,–,–,-88,–
COc1ccc2c3c([nH]c2c1)[C@H](CO)NCC31CCN(C(=O)Nc2ccc3c(c2)OCO3)CC1,–,·,-94,·
COc1cccc(C#Cc2ccc([C@H]3[C@@H](CO)N4C(=O)CN(C(=O)Cc5ccccc5)C[C@H]34)cc2)c1,–,·,-94,·
CC(=O)N1CCCCN2[C@@H](CO)[C@H](c3ccc(C#Cc4ccccc4F)cc3)[C@@H]2C1,–,·,–,–
O=C(CN1C(=O)CNC1=O)Nc1cccc2ccccc12,·,–,·,·
Cc1ccc(NC(=O)CN(C)S(=O)(=O)c2ccc(F)cc2)c(C)c1,·,–,·,·
